Measured values pooled from the literature.
Route: oral

Oc1ccc([C@@H]2Oc3ccc(O)cc3[C@@H]3CCC[C@@H]32)cc1
bioavailability (male C57BL/6 mouse; plasma; 10 mg/kg): 14%

Cc1nc2ccc(OCc3ccc(C(F)(F)F)cc3)cc2[nH]1
bioavailability (male BALB/c mouse; plasma; 10 mg/kg): 35%

Cc1cc(-c2ccnc3[nH]cc(F)c23)cc(F)c1[C@@]1(O)[C@H](C)CN(C(=O)CN)C[C@@H]1C
bioavailability (male CD-1 mouse; plasma; 3 mg/kg): 30.7%

O=C1CCC(N2Cc3cc(C4CCN(Cc5ccccc5)CC4)ccc3C2=O)C(=O)N1 (centres unmarked)
bioavailability (male CD-1 mouse; plasma; 3 mg/kg): 63.8%

FC(F)(F)CN1CC(n2cc(Oc3ccn4nc(Cl)cc4n3)cn2)C1
bioavailability (FVB mouse; blood; single dose): 46%

CC(C)[C@@H](CS(=O)(=O)C(C)C)N1C(=O)[C@@](C)(CC(=O)O)C[C@H](c2cccc(Cl)c2)[C@H]1c1ccc(Cl)cc1
bioavailability (FVB mouse; plasma; 20 mg/kg; single dose): 16%

Cc1cc(-c2ccnc3[nH]cc(F)c23)cc(F)c1[C@@]1(O)[C@H](C)CN(C2CCS(=O)(=O)CC2)C[C@@H]1C
bioavailability (male CD-1 mouse; plasma; 3 mg/kg): 37.7%

CN(C)C(=O)c1cc2cnc(Nc3ccc(-c4ccc5c(=O)cc(N6CCOCC6)oc5c4)cc3)nc2n1C1CCCC1.Cl
bioavailability (BALB/c mouse; plasma; 20 mg/kg): 29%

C=CCn1c(=O)c2cnc(Nc3ccc(N4CCN(C)CC4)cc3)nc2n1-c1ccc2c(n1)[C@@](O)(CC)CC2
bioavailability (mouse; plasma; 60 mg/kg): 98%

NCc1ccc(-c2nn(Cc3ccccc3)c3ccccc23)o1
bioavailability (male CD-1 mouse; plasma; 10 mg/kg): 34%

Cc1ccc(OCC(=O)N[C@@H](Cc2c[nH]c3ccccc23)C(=O)OC(C)C)cc1
bioavailability (male Sprague-Dawley mouse; plasma; 20 mg/kg): 39%

CCOC(=O)C1=C(CN2CCC[C@@H]2C(=O)Nc2ccc(B(O)O)cc2)NC(c2nccs2)=N[C@H]1c1ccc(F)cc1Br
bioavailability (CD-1 mouse; plasma; 10 mg/kg): 10.4%

COCC(=O)N1CCc2[nH]c3c(Cl)c(Cl)ccc3c2[C@@H]1C
bioavailability (C57BL/6 mouse; blood; 20 mg/kg): 12.5%

OCc1ccc(-c2nn(Cc3ccccc3)c3ccccc23)o1
bioavailability (male CD-1 mouse; plasma; 10 mg/kg): 11%
